The list is not random: actives were taken first. Their share in the collection is about 2.3%.
V1aR counter: V1a receptor agonism, counter-screen for OXTR agonists. P37288. CHO-V1R cells, Fluo-8 calcium fluorescence, agonist mode; 0% DMSO, 100% 3 nM vasopressin. activation, % at 3 µM. hit rate 0.25% among 320,000. AID 2797;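 active = activation above the mean activation of all tested compounds plus 3 SD, per screening run, cut at about 20% in these data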;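 also: signal is peak over basal fluorescence ratio across a 100 second FLIPR read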
Target sequence (P37288 whole entry, looked up): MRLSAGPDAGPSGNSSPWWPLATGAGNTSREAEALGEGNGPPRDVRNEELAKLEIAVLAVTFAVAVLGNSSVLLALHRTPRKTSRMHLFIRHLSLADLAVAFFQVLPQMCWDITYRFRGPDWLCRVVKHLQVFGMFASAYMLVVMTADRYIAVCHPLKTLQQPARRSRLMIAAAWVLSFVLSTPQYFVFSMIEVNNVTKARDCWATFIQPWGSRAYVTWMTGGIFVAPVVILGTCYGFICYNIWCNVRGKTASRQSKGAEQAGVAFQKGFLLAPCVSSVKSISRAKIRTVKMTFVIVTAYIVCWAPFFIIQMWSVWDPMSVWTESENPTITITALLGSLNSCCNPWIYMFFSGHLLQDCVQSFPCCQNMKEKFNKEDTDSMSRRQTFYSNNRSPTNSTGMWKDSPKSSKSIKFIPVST
TAAR1 antag: human TAAR1 antagonism. inhibition, % at 3 µM. CHO RD-HGA16 TAAR1, Fluo-8 calcium fluorescence, antagonist. hit rate 1.5% among 360,000. AID 624466;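 active = inhibition above a per-plate cutoff, the mean inhibition of test compounds on that plate plus 3 SD, cut at about 49% in these data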;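 also: 0% = DMSO plus EC80 beta-PEA response and 100% = DMSO alone without agonist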
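Test system: hTAAR1-expressing CHO RD-HGA16 cells, Gα16-coupled; Probe or stimulus: EC80 β-phenethylamine stimulus; Compound dosing: single nominal final test compound concentration of 3 µM; Timing: 140 s kinetic read after compound, 140 s after agonist; Signal: Fluo-8 calcium-sensitive fluorescence; Measure: % inhibition of agonist calcium response; Controls: DMSO and EC80 PEA controls.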
TAAR1 ag: human TAAR1 agonism; CHO RD-HGA16 TAAR1, Fluo-8 calcium fluorescence; vehicle wells 0%, saturating PEA agonist 100%; hit rate 0.99% among 360,000; activation, % at 3 µM; AID 624467; Q96RJ0;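 active = activation above the mean activation of all test compounds in the run plus 3 SD, cut at about 38% in these data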
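Repeats: no replicates (n 1) | Material: CHO-derived RD-HGA16 cells with stable Gα16 and human TAAR1 | Technique: Kinetic Fluo-8 calcium fluorescence | Schedule: 17-24 h seeding, 75 min 37 °C dye, 30 min RT | Evaluation: % activation from peak over basal fluorescence ratio, DMSO-to-PEA scaled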
OXTR potentiate: potentiators of human oxytocin receptor | hit rate 0.061% among 320,000 | activation, % at 3 µM | P30559 | CHO-OTR cells, Fluo-8 calcium fluorescence, potentiator mode; 0% = oxytocin EC15, 100% = EC100;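 active = activation above that plate's cutoff, the mean activation of tested compounds plus 3 SD, cut at about 6.6% in these data, passing the limit was not always enough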;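 also: 100% uses oxytocin at 75 nM as the full agonist control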
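test system = CHO-OTR cells, human receptor | compound = single-point 3.0 µM | schedule = 6 min compound pre-incubation at room temperature, 100 s kinetic read | signal = Fluo-8 no-wash calcium dye fluorescence, excitation 470-495 nm, emission 515-575 nm | repeats = single well per compound, singlicate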
OXTR ag: activates the human oxytocin receptor; AID 2435; hit rate 0.32% among 320,000; P30559; activation, % at 3 µM; CHO-OTR cells, Fluo-8 calcium fluorescence; normalized: DMSO 0%, oxytocin 100%;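 active = activation above the mean of all tested compounds plus 3 SD, cutoff set per screening run, cut at about 20% in these data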;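 also: peak over basal fluorescence ratio from a 100 s FLIPR kinetic read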
The depositor's hits bear a star; . = not tested or not shown.

SMILES	V1aR counter	TAAR1 antag	TAAR1 ag	OXTR potentiate	OXTR ag
COCCCNC(=O)CCc1nc(-c2ccccc2Cl)no1	0.7	-11.4	0.2	-3.2	-0.7
CC(C)(C)OC(=O)N(Cc1ccccc1)Cc1ccc(OCc2cccc(NC(=O)C3CC3)c2)cc1	.	52.6*	2.0	.	.
CCCCCCCC[n+]1cccc(C(=O)N(CC)CC)c1	0.8	9.9	7.2	-1.8	0.2
Cc1ccc(C(C(=O)NCc2ccccc2)N(Cc2cccs2)C(=O)c2ccc3c(c2)OCCO3)cc1 (stereo not drawn)	3.8	64.3*	16.3	-20.2	1.1
CCc1ccc(OCC(=O)Nc2nnc(-c3ccco3)s2)cc1	1.8	-26.8	38.7*	-6.3	1.6
CCCC(=O)Nc1ccc(C(=O)Nc2cc(C(F)(F)F)ccc2Cl)cc1	14.6	19.1	42.1*	-21.7	16.0
CN1CCC(Oc2ccc(Sc3ccccc3)cc2)CC1	11.4	-3.8	16.6	-8.9	22.4*
N#CC(C#N)=C1C=CC=CN1/C(=C\c1ccccc1)C(=O)c1cccs1	0.1	13.3	1.9	6.7	-1.8
COc1ccc(C(=O)Nc2ccc(S(=O)(=O)N3CCOCC3)cc2)cc1	0.9	-4.5	1.5	-4.7	1.7
COc1ccc(N2CCN(C(=O)COC(=O)c3oc4ccccc4c3C)CC2)cc1	8.9	51.3*	25.8	-11.8	5.3
COc1ccc(N2CCN(C(=O)c3ccc(CS(=O)(=O)c4ccc(Br)cc4)o3)CC2)cc1	1.7	2.0	2.9	-8.8	1.2
Cc1ccc(-c2csc(N=C(N)N)n2)c(C)c1	3.2	-29.0	37.8*	-12.1	-0.4
NC(Cc1ccc(Cl)cc1)c1csc(NC(=O)NCC2CCCCC2)n1 (stereo not drawn)	.	36.6	46.1*	.	.
COc1ccc(-c2cc(C(=O)NNC(=O)c3csc(N4CCOCC4)n3)c3ccccc3n2)cc1OC	1.4	57.9*	13.9	-3.6	-0.2
O=C(Nc1ccc(N2CCOCC2)cc1)c1cc(-c2ccncc2)nc2ccccc12	0.6	22.3	10.5	-4.0	-0.1
Cc1c(C(=O)NCCC2=CCCCC2)oc2ccc(S(=O)(=O)N3CCC4(CC3)OCCO4)cc12	1.7	60.2*	21.1	-11.9	-0.5
CCN(CC(=O)N1CCOCC1)S(=O)(=O)c1ccc(Cl)cc1	1.2	-0.3	-0.4	1.2	-0.1
COc1ccc(Cl)cc1NC(=O)CN(C)C(=O)Cn1cnnn1	0.0	-13.2	2.5	-2.3	1.1
COc1ccc(C(=O)Nc2ccc(Cl)c(S(=O)(=O)N3CCOCC3)c2)cc1	9.8	61.0*	20.8	-10.3	8.4
O=C(c1ccc(CS(=O)(=O)c2ccc(Br)cc2)o1)N1CCN(c2ccc(F)cc2)CC1	3.6	52.4*	3.1	-9.0	0.6
O=C(NCc1ccncc1)C(=O)Nc1nc(C23CC4CC(CC(C4)C2)C3)cs1	4.5	50.1*	12.2	-8.3	0.8
O=C(COc1ncnc2cc([N+](=O)[O-])ccc12)NC(=O)NC1CCCCC1	1.3	-1.8	40.6*	-6.4	1.4
Cc1cc(-c2nnc(CCC(=O)N(C)Cc3cccc4ccccc34)o2)no1	1.4	-0.7	5.4	-7.2	-2.4
O=C(CCN1C(=O)NC2(CCCC2)C1=O)Nc1ccc(-c2nc3ccccc3s2)cc1	9.2	67.5*	27.7	-10.1	12.9
CCOc1ncccc1C(=O)Nc1ccc(OC)c(S(=O)(=O)N2CCOCC2)c1	.	-2.0	3.8	.	.
SMILES	V1aR counter	TAAR1 antag	TAAR1 ag	OXTR potentiate	OXTR ag
COc1ccc(S(=O)(=O)N2CCN(c3nc(-c4cccnc4)nc4ccccc34)CC2)cc1	2.9	36.8	4.0	-3.5	-0.4
COCCN(Cc1ccccc1)C(=O)c1ccc2c(=O)n3c(nc2c1)CCC3	0.8	-22.6	2.2	-1.0	-0.3
CCOC(=O)N1CCN(c2ncnc3c2[nH]c2ccc(F)cc23)CC1	8.3	17.2	23.5	-20.8	14.5
CN(c1ccccc1)S(=O)(=O)c1cccc(NC(=O)c2ccc3ncsc3c2)c1	4.2	59.9*	8.7	-11.7	4.1
Cc1cc(C(=O)N2CCCC(N3CCN(Cc4ccc5c(c4)OCO5)CC3)C2)n[nH]1 (stereo not drawn)	0.1	-12.2	4.6	-5.7	0.5
COc1ccc(C(=O)Nc2cccc(-c3csc(C)n3)c2)cc1S(=O)(=O)N1CCCC1	1.5	52.3*	20.8	0.1	-1.8
Cc1ccc(NC(=O)c2ccc(CNS(=O)(=O)c3cccc(C(F)(F)F)c3)cc2)cc1	0.3	-9.9	4.3	-10.3	-0.7
COc1ccc(-c2csc(NCCc3nc4cc(Cl)c(Cl)cc4n3CCCO)n2)cc1	0.1	55.5*	9.5	-13.1	1.8
COc1cccc(NC(=O)CN(C)C(=O)[C@@H]2CCCN2C(=O)c2cccs2)c1	0.2	2.0	-0.1	-8.8	1.0
CCn1nnnc1SCC(=O)Nc1ccc(OC)cc1	-0.3	18.5	5.5	-11.6	-0.3
O=C(/C=C/c1ccccc1)Nc1cccc(C(=O)NCCCCc2ccccc2)c1	.	67.0*	12.4	.	.
COC(=O)c1sc2ncn(CC(=O)NCCc3ccc(OC)c(OC)c3)c(=O)c2c1C	0.5	-9.2	-0.2	-7.6	-0.3
CN(C)S(=O)(=O)c1cccc(NC(=O)c2ccc(COc3ccccc3)cc2)c1	14.2	76.9*	15.0	-15.1	12.7
CC(C)c1ccccc1NC(=O)Nc1nc(C(N)Cc2ccc(C(F)(F)F)cc2)cs1 (stereo not drawn)	.	36.5	38.0*	.	.
Nc1ccc2c(c1)OCCOCCOCCOCCOCCO2	1.9	-9.3	2.0	-9.5	0.5
O=C(Nc1cccc(C(F)(F)F)c1)C1=CC=CN2CCS(=O)(=O)N=C12	1.1	-5.6	7.7	-9.3	1.4
Cc1c(NC(=O)c2ccc(-c3cccc([N+](=O)[O-])c3)o2)c(=O)n(-c2ccccc2)n1C	0.1	9.6	3.3	-0.9	0.0
COc1ccc(CC(N)c2csc(NC(=O)c3ccccc3)n2)cc1 (stereo not drawn)	.	12.9	15.4	.	.
O=C(CCCN1CCC(O)(c2cccc(C(F)(F)F)c2)CC1)c1ccc(F)cc1	2.1	13.6	15.3	-5.0	6.5
CN1CCN(c2ccc(C(=O)NC3CCCCC3)cc2[N+](=O)[O-])CC1	1.1	-6.3	4.9	-7.3	1.6
CC(C)[C@H](NS(=O)(=O)c1ccc2c(c1)OCCO2)C(=O)OCC(=O)Nc1ccccc1Cl	3.3	17.1	8.4	-6.3	0.4
CN(C)S(=O)(=O)c1cccc(NC(=O)COC(=O)[C@H](Cc2ccccc2)NC(=O)c2ccco2)c1	4.3	54.9*	13.8	-9.6	3.9
CO/N=C(\CS(=O)(=O)Cc1ccc(OC)cc1)c1ccc(Cl)cc1	-0.1	23.7	42.7*	-0.6	-1.2
C#CCN(C[C@H]1[C@H](OC(=O)NCc2ccco2)[C@H](OC(=O)NCc2ccco2)C[C@@H](C(=O)OC)[C@H]1C(=O)OC)S(=O)(=O)c1ccc(C)cc1	.	23.8	6.0	.	.
C=CC[C@@H](Cc1ccc(F)cc1)C(=O)OC[C@H]1CCCN1C(=O)[C@H](CC=C)CC(=O)N[C@H](CO)Cc1ccccc1	2.1	50.0*	12.7	-8.3	-0.8
N#C/C(N=Nc1ccccc1O)=N\Nc1ccccc1O	16.5	66.3*	2.5	-15.3	18.2
COC(=O)[C@@]1(Cc2ccc(F)cc2)[C@H]2c3cc(C(=O)N(C)C)n(CCc4ccccn4)c3C[C@H]2CN1C(=O)c1ccccc1	5.4	2.1	35.8	-3.6	11.7
CCOC(=O)C1=C(COC(=O)/C=C/c2cccc(F)c2)NC(=O)NC1C (stereo not drawn)	1.0	52.2*	17.5	-5.5	2.2
